Screening results (PubChem BioAssay)
procasp7 counter: counter-screen for procaspase-3 activators: activators of human procaspase-7; P55210; recombinant procaspase-7, Ac-DEVD-pNA absorbance 405 nm; D23A/D198A/D206A triple mutant, cannot self-cleave; scale: DMSO 0, 5 µM enzyme 100; activation, % at 8.5 µM; 330,000 tested, 0.093% active;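 active = percent activation above the screen-wide mean plus 3 SD, cut at about 25% in these data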
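System: Procaspase-7 triple mutant (PC-7 D3A); measure: % activation from two-timepoint absorbance difference, scaled to controls; times: 1 h compound preincubation, 2 h substrate cleavage, 25 °C; also added: Ac-DEVD-pNA substrate, 400 µM as added; measured by: Epi-absorbance of released pNA at 405 nm, two timepoints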
sPLA2-III inh: Blocks human group III sPLA2 activity. Q9NZ20. QFRET BODIPY PC-A2 liposome hydrolysis, fluorescence. inhibition, % at 12.2 µM. 370,000 tested, 0.56% active. AID 743126;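 active = inhibition above mean plus 3 SD of compounds lying within the high and low control bounds, cut at about 19% in these data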;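 note: 0% = median of test compound wells and 100% = no enzyme DMSO wells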
Arr AP2 block: inhibitors of human beta-arrestin and AP2 interaction; inhibition, % at 10 µM; FITC-arrestin peptide / GST-AP2 beads, flow cytometry; AP2 beta2 appendage carries R879A mutation; 340,000 tested, 0.31% active;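 active = inhibition above a set limit, near 3 SD of compounds lacking own fluorescence, cut at about 54% in these data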;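 note: plate controls were DMSO wells for no effect and 5 µM unlabelled arrestin peptide for full effect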
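Material – GST-tagged AP2 beta2-adaptin appendage (R879A) on 4 µm glutathione beads · Probe or stimulus – fluorescein-tagged arrestin peptide at 50 nM final · Timing – 12 min plus 1 h, RT · Detection – bead flow cytometry, FITC channel · Read-out basis – inhibition as reduced fluorescein signal on beads, percent · Medium – PBS plus Tween 20 (0.05%) and BSA (0.1%)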
procasp3 activ: procaspase-3 (human) activation; 330,000 tested, 0.11% active; activation, % at 8.5 µM; P42574; AID 463141; recombinant procaspase-3 D3A, Ac-DEVD-pNA absorbance 405 nm;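 active = activation above the mean of all tested compounds plus 3 SD, cut at about 21% in these data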;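 note: 0% = DMSO alone and 100% = DMSO wells spiked with extra 5 µM PC-3 D3A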
Target sequence (P42574 whole entry D9A/D28A/D175A): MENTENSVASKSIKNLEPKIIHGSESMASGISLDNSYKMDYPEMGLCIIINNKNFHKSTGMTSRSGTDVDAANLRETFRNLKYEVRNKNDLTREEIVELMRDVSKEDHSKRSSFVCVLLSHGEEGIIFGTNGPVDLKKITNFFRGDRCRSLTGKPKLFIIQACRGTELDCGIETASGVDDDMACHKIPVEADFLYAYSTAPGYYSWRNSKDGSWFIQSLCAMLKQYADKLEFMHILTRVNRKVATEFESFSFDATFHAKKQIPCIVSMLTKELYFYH
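material = Procaspase-3 D3A mutant | probe or stimulus = Ac-DEVD-pNA | compound = single dose, 8.5 µM nominal compound, 0.8% DMSO | timing = 1 h preincubation, 2 h reaction | measured by = 405 nm absorbance of p-nitroaniline, reads at 0 and 120 min | benchmarks = DMSO-only low control, 5 µM PC-3 D3A high control | repeats = singlicate, each compound tested once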
PLC-beta3 inh: blocks human PLC-beta3 enzyme activity; Q01970; Purified PLC-beta3, fluorogenic substrate, fluorescence; inhibition, % at 12.2 µM; 370,000 tested, 0.18% active; AID 720704; in the data active = inhibition above about 11%;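 note: 0% = median of compound wells on plate and 100% = full blocker control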
PLCg1 inh: blocks human PLC-gamma1 enzyme activity. P19174. purified PLC-gamma1, fluorogenic substrate, fluorescence. inhibition, % at 12.2 µM. 370,000 tested, 0.84% active. AID 720700
PLCg1 ctr: counter-screen for PLC-beta3 inhibitors: inhibitors of human PLC-gamma1 | inhibition, % at 12.3 µM | purified PLC-gamma1, fluorogenic substrate, fluorescence | 3,300 tested, 3.1% active | shares compounds with PLCg1 inh | AID 743258
PLCbeta3 conf: confirmation of human PLC-beta3 inhibitors; shares compounds with PLCg1 inh; purified PLC-beta3, fluorogenic substrate fluorescence; inhibition, % at 12.3 µM; 3,300 tested, 1% active; in the data active = inhibition above about 11%
An asterisk follows results filed as active; i = inactive; x = no result given. In the library only some 1.9% were active in any assay of this set; here they are far more common. Cut-off read from the data, not from the text of the source, unless noted: active = inhibition above about 9.5%; inactive = the rest.

SMILES | procasp7 counter | sPLA2-III inh | Arr AP2 block | procasp3 activ | PLC-beta3 inh | PLCg1 inh | PLCg1 ctr | PLCbeta3 conf
CCOc1ccc(/C=C/c2c([N+](=O)[O-])c(=O)n(C)c(=O)n2C)cc1 | -6 | 5 | -4 | 0 | 4 | 11* | 2 | 2
CCCCOC(=O)CCN1C(=O)/C(=C/c2ccccc2)SC1=S | x | -4 | x | x | -1 | 3 | x | x
COc1ccc(-c2cc3nc(-c4ccccc4)cc(N4CCN(C(C)=O)CC4)n3n2)cc1 | x | -11 | x | x | i | i | x | x
CCOc1ccccc1N1CCN(C(=S)NCc2ccccc2)CC1 | -3 | 12 | 45 | 12 | 4 | 9.7* | -2 | -2
CCNC(=S)N1CCN(c2ccccc2OCC)CC1 | -7 | 6 | 1 | 3 | 2 | 2 | x | x
CCn1c(SCC(N)=O)nnc1-c1ccc(OC)c(OC)c1 | 0 | 8 | 0 | -7 | 7 | 13* | -4 | -1
O=C(O)c1ccc(-c2nnn(Cc3ccccc3F)n2)cc1 | 4 | 12 | 3 | -10 | 0 | 11* | -5 | -3
Cc1cc2n(n1)C(c1ccccc1)Nc1ccccc1-2 (stereo not given) | -2 | 3 | 28 | -9 | -32 | -23 | x | x
CCCN1CNC(=S)N(Cc2ccccc2)C1 | 2 | 14 | 8 | 12 | 0 | 1 | x | x
Cc1cc(Cl)ccc1NC(=O)Nc1c(C)n(-c2ccccc2)c(=O)n1C | 13 | 15 | -1 | -3 | 4 | 9.6* | -6 | -5
CCOC(=O)N1CCC(Nc2nc3ccccc3n3cnnc23)CC1 | 0 | 8 | -4 | 3 | 11* | 7 | -5 | -4
COc1cccc(-c2ccc(CC[C@H]3O[C@H]4CC[C@@H](CO)O[C@H]4C[C@H]3NC(=O)c3cnccn3)cc2)c1 | x | -22 | x | x | 4 | 0 | x | x
Cc1cc(OC(C)C(=O)NCc2ccncc2)c2c(C)cc(=O)oc2c1 (stereo not given) | 10 | -2 | 16 | -4 | -174 | -116 | x | x
CC(C)(C)NC(=O)NC(=O)COc1ccc(Br)cc1Br | -1 | 3 | -1 | 0 | 7 | 11* | -2 | 1
c1ccc(CSc2nnc(SCc3ccccn3)s2)nc1 | 2 | 8 | 5 | 7 | 14* | 11* | -4 | -3
Cc1ccc(S(=O)(=O)N(C)C)cc1NC(=O)[C@H](Cc1ccccc1)N1C(=O)c2ccccc2C1=O | 7 | -13 | -12 | 5 | 3 | 2 | x | x
CC(C)c1cc(=O)n2[nH]c(SCc3ccccc3Cl)nc2n1 | 8 | 8 | 5 | 13 | -5 | 13* | -3 | -2
CCCC(=O)N1CCC[C@]2(CC[C@H](CCC(C)=O)O2)C1 | x | 16 | x | x | 5 | 2 | x | x
Cc1[nH]n(-c2ccccc2)c(=O)c1C(c1cccc([N+](=O)[O-])c1O)c1c(C)[nH]n(-c2ccccc2)c1=O | -22 | -3 | 29 | 1 | 14* | 31* | 4 | 4
Cc1[nH]c2ccccc2c1/C=N/Nc1nncn1N | -28 | 4 | 4 | -14 | 6 | 9.9* | -11 | -5
CCNC(=O)C1(C)CCN(C(=O)c2ccc(OC)c(OC)c2)C1 (stereo not given) | x | 5 | x | x | 7 | 9.7* | -8 | -1
CCN(CC(=O)NC(C)(C)C)C(=O)CN1c2cccc3cccc(c23)S1(=O)=O | 7 | -5 | 12 | 9 | -298 | -209 | x | x
C=CCN(c1ccccc1)S(=O)(=O)c1cccc(C(=O)OCC(=O)NCCOC)c1 | -5 | -4 | 32 | -6 | -3 | 2 | x | x
CS(=O)(=O)Nc1cccc(-c2cnc3ccccc3n2)c1 | -5 | 2 | 11 | -6 | -2 | 2 | x | x
Cc1onc(-c2c(Cl)cccc2Cl)c1C(=O)Nn1cnnc1 | -10 | -4 | 3 | 4 | 0 | 0 | x | x
NS(=O)(=O)c1ccc(N/N=C2/CCCCC2C2CCCCC2)c([N+](=O)[O-])c1 (stereo not given) | -2 | -9 | -2 | -3 | 4 | 4 | x | x
